# Assay outcomes (PubChem)
# sPLA2-III inh – Inhibits HGIII-sPLA2 liposome hydrolysis, primary screen. Q9NZ20. QFRET BODIPY PC-A2 liposome hydrolysis, fluorescence. inhibition, % at 12.2 µM. 0.56% of 370,000 active;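 active = inhibition above mean plus 3 SD of compounds lying within the high and low control bounds, cut at about 19% in these data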;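 note: 0% = median of test compound wells and 100% = no enzyme DMSO wells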
# Target sequence (Q9NZ20 whole entry, looked up): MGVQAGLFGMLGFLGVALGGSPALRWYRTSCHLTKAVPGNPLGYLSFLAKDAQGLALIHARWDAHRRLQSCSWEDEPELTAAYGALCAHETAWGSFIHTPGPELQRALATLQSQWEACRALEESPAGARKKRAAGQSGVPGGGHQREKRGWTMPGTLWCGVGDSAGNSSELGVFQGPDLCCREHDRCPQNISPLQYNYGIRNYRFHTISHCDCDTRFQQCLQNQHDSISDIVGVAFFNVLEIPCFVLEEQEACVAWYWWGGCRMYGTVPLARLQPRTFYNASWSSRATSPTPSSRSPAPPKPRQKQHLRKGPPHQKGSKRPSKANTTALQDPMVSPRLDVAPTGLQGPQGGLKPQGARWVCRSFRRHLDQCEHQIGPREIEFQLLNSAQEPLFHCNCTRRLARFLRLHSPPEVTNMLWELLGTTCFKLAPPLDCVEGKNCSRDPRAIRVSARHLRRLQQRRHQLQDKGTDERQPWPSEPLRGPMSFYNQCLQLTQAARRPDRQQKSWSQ
# PLC-gamma1 inh – inhibitors of human phospholipase C gamma1; P19174; purified PLC-gamma1, fluorogenic substrate, fluorescence; inhibition, % at 12.2 µM; 0.84% of 370,000 active; in the data active = inhibition above about 9.5%
# DAGLB inh – diacylglycerol lipase beta (human) inhibition | HEK293T DAGLB membrane lysate, EnzChek fluorogenic substrate | 0.059% of 340,000 active | inhibition, % at 5.17 µM | Q8NCG7 | AID 504411; in the data active = inhibition above about 34%;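 note: 0% = enzyme with vehicle and 100% = wells lacking enzyme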
# PLCb3 inh – blocks human PLC-beta3 enzyme activity. Q01970. Purified PLC-beta3, fluorogenic substrate, fluorescence. inhibition, % at 12.2 µM. 0.18% of 370,000 active; in the data active = inhibition above about 11%;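 note: 0% = median of compound wells on plate and 100% = full blocker control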
# Tb MetRS inh – Trypanosoma brucei MetRS inhibition; inhibition, % at 11.9 µM; purified T. brucei MetRS, ATP depletion, Kinase-Glo luminescence; 0.4% of 360,000 active;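 active = inhibition above a per-plate cutoff of the control wells' mean inhibition plus 3 SD, cut at about 5.5% in these data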;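 note: 0% = DMSO wells median and 100% = median of wells with control inhibitor compound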
#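 Material: T. brucei methionyl-tRNA synthetase, purified; reagent: substrates ATP, L-methionine and bulk Escherichia coli tRNA; dosing: 11.9 µM single point; timing: 15 min plus 2 h at 25 °C; detection: luminescence of leftover ATP; evaluation: % inhibition; control set: DMSO-only wells as low control; replicates: singlicate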
# sPLA2 confirm – human GIII-sPLA2 inhibition, confirmation | shares compounds with sPLA2-III inh | recombinant hGIII-sPLA2, BODIPY PC-A2 QFRET fluorescence | inhibition, % at 12.2 µM | 34% of 2,000 active;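 active = mean inhibition across triplicates above the hit cutoff set in the earlier primary screen, cut at about 19% in these data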;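 note: 0% = enzyme with DMSO and 100% = DMSO wells lacking enzyme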
# BODIPY interf – optically interferes with 535nm fluorescence in sPLA2 counter-screen | inhibition, % at 12.2 µM | BODIPY FL product fluorescence interference, QFRET | shares compounds with sPLA2-III inh | 8.5% of 2,000 active;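 active = average inhibition above the solvent-only control mean plus 3 SD, cut at about 6% in these data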;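 note: 0% = DMSO with substrate plus product and 100% = DMSO with substrate alone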
# BODIPY interf DR – interferes with 535nm fluorescence in dose response counter-screen. IC50, µM. shares compounds with sPLA2-III inh. 240 tested, under 10 active. BODIPY FL product fluorescence interference, cell-free;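 active = IC50 at or below 10 µM; inactive = IC50 above 10 µM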
# An asterisk follows results filed as active; i = inactive; x = no result given. An excerpt weighted towards active compounds, which were near 1.9% of everything screened.
SMILES,sPLA2-III inh,PLC-gamma1 inh,DAGLB inh,PLCb3 inh,Tb MetRS inh,sPLA2 confirm,BODIPY interf,others
COc1cc2c3c(c1)C(C)CC(C)(C)N3C(=O)C2=O (stereo not given),24*,-2,5,-9,-1,13,4,
C[C@@H]1CN([C@H](C)CO)C(=O)CCCn2nncc2CO[C@@H]1CN(C)C(=O)c1ccccc1,21*,0,-4,1,0,-1,-5,
CCS(=O)(=O)Nc1ccc2c(c1)C(=O)N(C)[C@@H]1CC[C@H](CC(=O)N[C@@H]3CCN(Cc4ccccc4)C3)O[C@H]1CO2,20*,3,x,-2,x,-1,-12,
Cc1ccc(O)c(N=Cc2cc(Cc3ccccc3)cc([N+](=O)[O-])c2O)c1,25*,7,23,-5,0,23*,7.8*,
S=C1NCCOc2ccccc21,2,0,x,1,x,x,x,
C[C@H]1[C@H](N(C)C)CC[C@@]23CCCN2C(=O)CCC[C@@H]13,-1,2,x,1,x,x,x,
O=C(NCCCN1CCOCC1)[C@@H]1CSC2c3ccccc3C(=O)N21 (stereo not given in full),2,3,-2,3,-2,x,x,
NCCc1nnc(SCC(=O)Nc2ccc(Br)cc2)o1,11,-1,0,-2,0,x,x,
COC(=O)C1=C(C)N(C)C(=NCc2ccc3c(c2)OCO3)NC1c1ccc(C(F)(F)F)cc1 (stereo not given),-15,2,x,0,x,x,x,
COc1ccc(CC(=O)NNC(=O)c2cnccn2)cc1,20*,3,3,-3,-1,8,-7,
CCOc1ccc(NC(=O)CSc2ccc(-c3ccccn3)nn2)cc1,19*,6,-1,-6,0,-5,-22,
CC(=O)Nc1ccc(S(=O)(=O)NNC(=O)COc2ccc(Cl)cc2Cl)cc1,-19,1,4,-4,0,x,x,
COC(=O)C[C@H]1CC[C@@H]2[C@H](COc3ccc(NC(=O)C(C)C)cc3C(=O)N2C)O1,19*,8,x,4,x,0,-6,
OC(CCN1CCC2CCC(C2)C1)c1ccc(Br)cc1 (stereo not given),20*,-2,-1,2,0,5,-17,
CCC(C)n1c(NC(=O)c2ccccc2)c(C#N)c2nc3ccccc3nc21 (stereo not given),-6,-180,-1,-237,3,x,x,
CC(C)OC(=O)CCNc1n[nH]c(=O)[nH]c1=O,6,3,-2,2,-1,x,x,
COc1cc([N+](=O)[O-])c(C(=O)N2CCOCC2)c([N+](=O)[O-])c1,20*,5,0,5,0,5,0,
Cc1ccc(Cn2c([N+](=O)[O-])cnc2C)cc1,22*,4,1,-5,0,8,0,
CC(C)[C@H](NC(=O)C1CC1)C(=O)N1CCC[C@H]1C(=O)NCc1ccccc1,0,0,x,1,x,x,x,
O=C(NNc1nc2cc3c(cc2s1)OCO3)c1ccc(F)cc1,23*,-17,3,-19,-1,38*,0,BODIPY interf DR=>122
CCOC(=O)c1ccc(N2CCN(c3ccccc3F)CC2)c(NC(=O)Nc2cccc(OC)c2)c1,21*,-8,-5,-8,-1,-10,-16,
O=C(Nc1ccc(S(=O)(=O)N2CCOCC2)cc1)c1ccc(F)cc1,1,-1,-2,-1,-1,x,x,
COc1ccc(-n2c(N)c(C(=O)NCc3ccco3)c3nc4ccccc4nc32)cc1,-12,-498,2,i,-1,x,x,
Cn1c(=O)c(=O)n(C)c2cc(N3CCCCC3)c(NS(=O)(=O)c3ccc([N+](=O)[O-])cc3)cc21,21*,-113,4,-176,0,12,-3,
C[C@@H]1CN([C@@H](C)CO)C(=O)CCCn2nncc2CO[C@@H]1CN(C)C(=O)c1ccccc1,5,2,-2,5,0,x,x,
SMILES,sPLA2-III inh,PLC-gamma1 inh,DAGLB inh,PLCb3 inh,Tb MetRS inh,sPLA2 confirm,BODIPY interf,others
C[C@@H]1CN([C@H](C)CO)C(=O)CCCn2nncc2CO[C@H]1CN(C)C(=O)c1ccc(N2CCN(C)CC2)cc1,19*,0,-3,-2,0,-7,-12,
COc1cccc(Sc2ccccc2CN(C)C)c1,20*,-2,-1,4,-1,-3,-19,
COC(=O)[C@]12C[C@H](CC(=O)NCc3cccc(C(F)(F)F)c3)C(=O)N(Cc3ccco3)C1=C[C@H](COCc1ccccc1)O[C@@H]2C,-17,1,x,-2,x,x,x,
COc1ccc(NC(=S)NC(=O)/C=C/c2ccc(F)cc2)cc1,-1,3,-2,0,0,x,x,
CN1C(=O)c2cc(NC(=O)C3CCOCC3)ccc2OC[C@@H]2O[C@@H](CC(=O)NCc3ccccc3F)CC[C@@H]21,2,0,x,2,x,x,x,
O=C(O)CCN1C(=O)c2ccccc2Sc2ncccc21,23*,1,-3,-4,-1,0,-2,
Cc1ccc(S(=O)(=O)NNC(=O)c2ccncc2)cc1,7,3,0,0,0,x,x,
Nc1[nH]n(-c2ccccc2)c(=O)c1N=Nc1ccc2c(c1)OCO2,21*,2,24,-9,0,27*,6,
O=C(NNC(=S)NC(=O)c1cccs1)c1ccc(NC(=O)c2ccccc2)cc1,21*,1,5,-1,1,41*,-34,BODIPY interf DR=>122
Cc1ccc2c(c1)c(C)c(C)n2CC(O)CN1CCCCC1C (stereo not given),22*,-1,1,1,0,20*,-19,
Fc1ccc2nc(Nc3nc4cc5c(cc4s3)OCCO5)sc2c1,24*,-272,-2,-299,-1,15,6.5*,
CC(=O)N1CCCN(S(=O)(=O)c2ccc3c(c2)c(=O)n(C)c(=O)n3C)CC1,4,2,x,-6,x,x,x,
FC(F)(F)c1cccc(N2CCN(C(=S)Nc3nccc4ccccc34)CC2)c1,10,-3,x,-56,x,x,x,
COc1ccc(C(=O)NNC(=S)NC(=O)C(C)(C)C)cc1,23*,4,1,-5,1,19*,-10,
CC(C)NC(=O)N[C@@H]1C[C@@H]2O[C@@H](CO)CC[C@@H]2O[C@@H]1CCc1ccc(-c2ccc(F)cc2)cc1,-17,-2,x,-2,x,x,x,
CCOC(=O)[C@@]12CCCC=C1N(CCc1ccc(Cl)cc1)C(=O)[C@H]2CC(=O)NCC12CC3CC(CC(C3)C1)C2,-9,0,x,-3,x,x,x,
COc1cc(C(=O)NNC(=S)NC(=O)c2ccc3c(c2)OCO3)cc(OC)c1OC,24*,2,x,-3,-1,37*,-16,BODIPY interf DR=>122
CC(C)CN1C(=O)C[C@@]2(C(=O)N(C)c3ccc(NS(=O)(=O)C4CCCCC4)cc32)C1c1ccccc1 (stereo not given in full),-11,2,x,1,x,x,x,
CN(C)C=Nc1nc2c(Br)ccc(Br)c2cc1C(=O)NCC(C)(C)C,2,-2,x,1,x,x,x,
